The source of these data is ChEMBL document CHEMBL1134534, “Phenylpiperazinylalkylamino substituted pyridazinones as potent alpha(1) adrenoceptor antagonists” (J Med Chem, 2001).

Experiment [1] concerns the target T1, Alpha-1A adrenergic receptor (Homo sapiens) (UniProt P35348).
T1 sequence (whole entry): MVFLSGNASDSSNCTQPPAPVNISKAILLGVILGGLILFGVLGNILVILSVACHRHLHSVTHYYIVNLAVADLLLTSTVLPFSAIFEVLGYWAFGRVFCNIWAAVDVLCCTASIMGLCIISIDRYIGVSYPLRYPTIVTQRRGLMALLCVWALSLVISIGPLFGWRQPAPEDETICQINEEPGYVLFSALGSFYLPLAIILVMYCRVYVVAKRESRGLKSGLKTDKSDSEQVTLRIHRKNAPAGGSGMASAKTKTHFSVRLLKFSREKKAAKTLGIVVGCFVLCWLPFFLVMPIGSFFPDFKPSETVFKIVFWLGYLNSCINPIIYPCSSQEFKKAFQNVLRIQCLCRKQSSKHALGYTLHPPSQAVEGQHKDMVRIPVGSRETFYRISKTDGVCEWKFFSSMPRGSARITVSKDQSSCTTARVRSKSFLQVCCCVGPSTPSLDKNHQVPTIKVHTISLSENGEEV
As to the kind of experiment: Experimental binding affinity for alpha-1A-adrenergic receptor. Summed up:
(§1)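 Membranes (30 µg protein) from CHO cells stably transfected with each human α1 subtype. Nonspecific binding defined with 10 µM phentolamine. Filtration. IC50 from curve fit, converted to Ki by Cheng–Prusoff. Triplicates; 2–3 experiments.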

Experiment [2] addresses T2, Alpha-1B adrenergic receptor (Homo sapiens) (UniProt P35368).
T2 sequence (whole entry): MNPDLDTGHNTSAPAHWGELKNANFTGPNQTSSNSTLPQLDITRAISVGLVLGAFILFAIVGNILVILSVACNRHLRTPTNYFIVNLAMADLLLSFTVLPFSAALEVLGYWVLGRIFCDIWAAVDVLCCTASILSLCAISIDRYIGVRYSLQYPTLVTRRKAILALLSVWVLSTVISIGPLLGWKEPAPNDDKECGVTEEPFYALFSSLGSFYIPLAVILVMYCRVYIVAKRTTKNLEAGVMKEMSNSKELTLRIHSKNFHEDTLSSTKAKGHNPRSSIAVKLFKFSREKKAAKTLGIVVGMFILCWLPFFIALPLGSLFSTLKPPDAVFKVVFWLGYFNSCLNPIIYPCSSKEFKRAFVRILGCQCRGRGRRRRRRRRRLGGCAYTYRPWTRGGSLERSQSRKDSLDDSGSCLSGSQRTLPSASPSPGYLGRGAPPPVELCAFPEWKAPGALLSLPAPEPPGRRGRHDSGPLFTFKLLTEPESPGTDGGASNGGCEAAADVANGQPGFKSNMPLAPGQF
As to the kind of experiment: Experimental binding affinity for alpha-1B-adrenergic receptor. An outline of the steps: as §1

Experiment [3] concerns the target T3, Alpha-1A adrenergic receptor (Homo sapiens, UniProt P35348).
T3 sequence (P35348 whole entry): T1 sequence (whole entry)
As to the kind of experiment: Binding affinity towards human cloned alpha-1A-adrenoceptor using [3H]prazosin as radioligand.

Experiment [4] concerns the target T4, 5-hydroxytryptamine receptor 1A (Homo sapiens, UniProt P08908).
T4 sequence (P08908 whole entry): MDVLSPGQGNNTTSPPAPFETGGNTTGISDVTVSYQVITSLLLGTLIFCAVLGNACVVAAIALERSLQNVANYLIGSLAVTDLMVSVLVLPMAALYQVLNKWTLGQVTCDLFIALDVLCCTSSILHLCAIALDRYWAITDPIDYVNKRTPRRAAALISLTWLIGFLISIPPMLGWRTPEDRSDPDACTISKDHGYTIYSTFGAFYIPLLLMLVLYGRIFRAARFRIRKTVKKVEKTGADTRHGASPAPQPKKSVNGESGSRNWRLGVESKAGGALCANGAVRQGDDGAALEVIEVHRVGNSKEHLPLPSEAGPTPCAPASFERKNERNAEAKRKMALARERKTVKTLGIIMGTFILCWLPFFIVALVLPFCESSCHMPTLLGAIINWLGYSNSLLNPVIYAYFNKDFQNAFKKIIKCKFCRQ
As to the kind of experiment: Ability to influence the binding of [35S]GTP-gamma-S, to HeLa cell membranes expressing the human 5-hydroxytryptamine 1A receptor. It is filed as functional. Summed up:
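Membranes from HeLa cells stably expressing human 5-HT1A, in 20 mM HEPES, 3 mM MgSO4, 120 mM NaCl pH 7.4. Preincubated 20 min at 30 °C with 30 µM GDP and compound (100 µM to 0.1 nM), then [35S]GTPγS (150–250 pM) added for a further 30 min at 30 °C. Nonspecific binding defined with 10 µM GTPγS. Filtration, scintillation counting. pEC50 from nonlinear curve fit; 2–3 experiments.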

For experiment [5], the target named is T5, Alpha-1D adrenergic receptor (Homo sapiens) (UniProt P25100).
T5 sequence (whole entry): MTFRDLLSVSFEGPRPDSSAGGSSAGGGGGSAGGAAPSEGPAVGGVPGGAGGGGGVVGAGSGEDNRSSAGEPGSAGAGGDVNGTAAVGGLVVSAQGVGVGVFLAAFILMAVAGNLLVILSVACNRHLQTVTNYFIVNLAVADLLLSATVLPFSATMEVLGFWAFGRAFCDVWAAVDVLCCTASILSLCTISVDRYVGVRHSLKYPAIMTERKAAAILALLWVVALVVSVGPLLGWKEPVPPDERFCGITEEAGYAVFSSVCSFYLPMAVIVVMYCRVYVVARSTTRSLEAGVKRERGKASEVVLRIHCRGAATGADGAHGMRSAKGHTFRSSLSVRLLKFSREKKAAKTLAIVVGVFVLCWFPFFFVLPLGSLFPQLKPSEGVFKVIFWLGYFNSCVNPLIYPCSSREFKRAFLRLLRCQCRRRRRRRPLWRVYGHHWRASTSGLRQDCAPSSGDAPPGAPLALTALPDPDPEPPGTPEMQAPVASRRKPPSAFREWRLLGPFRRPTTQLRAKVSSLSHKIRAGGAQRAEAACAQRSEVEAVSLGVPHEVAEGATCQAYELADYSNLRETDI
As to the kind of experiment: Experimental binding affinity for alpha-1D-adrenergic receptor. Summed up: as §1

Experiment [6] deals with T4, 5-hydroxytryptamine receptor 1A. As to the kind of experiment: Binding affinity towards human cloned 5-hydroxytryptamine 1A receptor using [3H]8-OH-DPAT as radioligand.
For experiment [7], the target named is T6, Alpha-1B adrenergic receptor (Homo sapiens, UniProt P35368).
T6 sequence (P35368 whole entry): T2 sequence (whole entry)
Put plainly: Binding affinity towards human cloned alpha-1B-adrenoceptor using [3H]prazosin as radioligand.

For experiment [8], the target named is T7, 5-hydroxytryptamine receptor 1A (Homo sapiens) (UniProt P08908).
T7 sequence (whole entry): T4 sequence (P08908 whole entry)
As to the kind of experiment: Percent of maximum effect on binding of [35S]GTP-gamma-S, to HeLa cell membranes expressing the human 5-hydroxytryptamine 1A receptor. It is filed as functional. Summed up: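 [35S]GTPγS binding on human 5-HT1A-expressing HeLa membranes, with 30 µM GDP, compound 100 µM–0.1 nM, 20 min then 30 min at 30 °C. Stimulation given as percent increase over basal, with the maximal 5-HT response set to 100%. Emax taken from the nonlinear curve fit; 2–3 experiments.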

Experiment [9] has as its target T8, Alpha-1D adrenergic receptor (Homo sapiens, UniProt P25100).
T8 sequence (P25100 whole entry): T5 sequence (whole entry)
Put plainly: Binding affinity towards human cloned alpha-1D-adrenoceptor using [3H]prazosin as radioligand.

For `CCC(=O)c1c(-c2ccccc2)nn(C)c(=O)c1NCCN1CCN(c2ccccc2OC)CC1`, the pK1a in experiment [1] amounted to 9.72. Besides, the pK1b in [2] is 8.84. Besides, the inhibition constant Ki in experiment [3] amounted to 0.19 nM; in experiment [6], 4.06 nM; in experiment [7], 1.45 nM; in experiment [9], 0.25 nM. The molecule further showed a concentration giving a half-maximal response (EC50) in experiment [4] of 2.51 nM. This molecule displayed a pK1d in experiment [5] of 9.6. In experiment [8], this molecule displayed an Effect of 19%.

With `COc1ccccc1N1CCN(CCCNc2c(C(C)=O)c(C)nn(C)c2=O)CC1`, the pK1a in experiment [1] is 9.09. The molecule further displayed a pK1b in experiment [2] of 7.27. In addition, the Ki in experiment [3] worked out at 0.89 nM; in [6], 1.48 nM; in experiment [7], 53.4 nM; in [9], 34.5 nM. In [4], this molecule gave a concentration giving a half-maximal response (EC50) of 1.58 nM. The pK1d in [5] is 7.46. Also, the Effect in [8] stood at 17%.
